Only some compounds are listed: those with a hit (about 3.8% of all), similar ones and a draw of the others.
hERG protect = hERG rescue from dofetilide block, primary screen, cell-based, CHO-hERG, FluxOR thallium flux, dofetilide IC70; hit rate 0.51% among 310,000; AID 1511, 2009; dofetilide IC70 present; Voltage-gated inwardly rectifying potassium channel KCNH2 (Homo sapiens), Q12809; activation (rescue from dofetilide block), less the hit threshold, % at 10 µM;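 active means activation above the mean of controls blocked by dofetilide plus 5 SD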;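 further: thallium influx through hERG after potassium depolarization seen as dye fluorescence rise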
Kir21 block = inhibitors of mouse Kir2.1 inward-rectifier potassium channel | HEK293-Kir2.1, FluxOR thallium flux fluorescence; active compounds read low | B-score at 10 µM | hit rate 0.85% among 310,000;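 active means fluorescence ratio B-score at or below minus 3 SD of library scores, with starting-brightness B-score within 2 SD, cut at about -4.2 in these data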;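 further: channel flux triggered by added potassium and thallium sulfate stimulus; B-score of peak minus minimum fluorescence over baseline after thallium stimulus; more negative B-score means stronger Kir2.1 block with less thallium influx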
KCNQ1 pot = potentiators or activators of KCNQ1 channel, primary screen, cell-based, thallium flux, high-throughput | Potassium voltage-gated channel subfamily KQT member 1 (Homo sapiens), P51787 | CHO-K1 KCNQ1, thallium flux FluxOR fluorescence; active compounds read high | B-score at 10 µM | hit rate 0.35% among 310,000;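 active means fluorescence ratio B-score, a plate-corrected score, at least three library SD, with initial intensity B-score within 5 SD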
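System: Stable KCNQ1 CHO-K1 line | Incubation: 90 min dye loading and 20 min compound exposure, both at room temperature | Measure: Ratio B score | Medium: Assay buffer for compound exposure, DMSO matched across wells | Compound dosing: Single-concentration screen | Probe or stimulus: K+/Tl+ depolarizing stimulus | Measured by: Kinetic FluxOR fluorescence, 10 s baseline plus 110 s post-stimulus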
KCNK3 inh = human KCNK3 channel inhibitors, primary screen, CHO cells, FluxOR thallium flux, B-score; FluxOR fluorescence; active compounds read low; B-score at 10 µM; hit rate 0.84% among 340,000;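 active means B-score under library mean minus 4 SD, starting fluorescence ratio at most library mean plus 5 SD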;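 further: more negative B-score means stronger inhibition of thallium flux through KCNK3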
KCNK9 inh = KCNK9 potassium channel inhibitors, primary screen, HEK293 cells, thallium flux; hit rate 1.2% among 310,000; FluxOR thallium flux fluorescence; active compounds read low; B-score at 10 µM; AID 488922, 2010;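 active means ratio B-score over 3 SD below the library mean, with starting fluorescence within 5 SD of its mean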;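 further: negative B-score means less thallium flux so channel inhibition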
Target sequence (Q9NPC2 whole entry, looked up): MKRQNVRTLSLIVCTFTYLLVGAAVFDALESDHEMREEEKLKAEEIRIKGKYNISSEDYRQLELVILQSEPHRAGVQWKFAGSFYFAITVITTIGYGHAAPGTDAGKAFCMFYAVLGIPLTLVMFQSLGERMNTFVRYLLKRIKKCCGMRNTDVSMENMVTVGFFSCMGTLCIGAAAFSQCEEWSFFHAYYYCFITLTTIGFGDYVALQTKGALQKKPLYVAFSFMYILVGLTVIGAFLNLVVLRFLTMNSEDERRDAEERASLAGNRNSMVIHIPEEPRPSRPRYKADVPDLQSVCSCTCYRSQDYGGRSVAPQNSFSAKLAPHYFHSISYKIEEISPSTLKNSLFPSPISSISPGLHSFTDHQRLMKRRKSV
KCNQ1 block = inhibitors of human KCNQ1 channel, primary screen, cell-based, thallium flux, high-throughput | Potassium voltage-gated channel subfamily KQT member 1 (Homo sapiens), P51787 | CHO-K1 KCNQ1, FluxOR thallium flux fluorescence; active compounds read high | B-score at 10 µM | hit rate 1.3% among 310,000 | AID 2642, 2010;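 active means compounds whose thallium flux B-score, printed positive for inhibition, exceeds three library SD while starting fluorescence stays within three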;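 further: channel opened by potassium depolarization with thallium stimulus after 20 min compound exposure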
Starred values were filed as active, the others as inactive; i = inactive; . = not tested or not shown.

SMILES	hERG protect	Kir21 block	KCNQ1 pot	KCNK3 inh	KCNK9 inh	KCNQ1 block
COc1ccc(OC)c(NC(=O)CN2C(=O)C(C)N(c3ccc(C)cc3)C2=O)c1 (stereo not given)	.	.	.	i	.	.
O=Cc1ccc(C(=O)OCC(=O)NCc2ccco2)cc1	.	.	.	i	.	.
C=CCNCCCOc1ccc(Cl)cc1C(C)(C)C	-20	-14*	i	i	i	i
Cc1oc2ccc(O)c(CN(C)C)c2c1C(=O)c1ccccc1	-4	-3.2	i	i	i	i
Cc1ccc(NC(=O)CCCc2ccccc2)nc1	-16	0.83	i	i	i	6*
CCN1CCN(c2ccc(S(=O)(=O)N3CCCCC3)cc2NC(=O)C(C)Oc2ccc(F)cc2)CC1 (stereo not given)	-5	-5.2*	i	i	i	i
N/C(CSc1nc(-c2ccccc2)c(-c2ccccc2)o1)=N\O	-12	0.03	i	i	-7.2*	8*
CC1(C(=O)O)CCC(C(=O)NC2CCCCC2)C1(C)C (stereo not given)	1	0.01	i	i	-7.6*	i
CC(=O)c1ccc(N=Nc2c(C)[nH]n(-c3ccccc3)c2=O)cc1	-8	-2.9	i	i	i	6*
CC1CCN(C(=S)NC(=O)c2cccc([N+](=O)[O-])c2)CC1	13*	2	9*	i	i	i
c1ccc(CCCCN2C(Nc3ccccc3)=NC[C@@H]2Cc2ccccc2)cc1	.	.	.	i	.	.
CCc1ccc(CNC(=O)c2ccc(OC3CCN(C(C)=O)CC3)c(OC)c2)nc1	-8	-1.5	i	i	i	i
COc1ccc(-c2nc(C(=O)NCC3CCCO3)cc3c2[nH]c2ccccc23)cc1 (stereo not given)	-9	1.5	i	i	i	i
Cc1c(O)cc2c(c1O)C(=O)CC(c1ccc(O)cc1)O2 (stereo not given)	-7	-0.71	i	i	i	i
Cc1ccc(OCC(=O)Nc2ccc(CN3CCCCC3)cc2)c(C)c1	-4	-1.1	i	i	i	i
C[C@H](CO)N1C[C@H](C)[C@@H](CN(C)C(=O)NC2CCCCC2)Oc2c(NC(=O)C3CCCCC3)cccc2C1=O	.	.	.	i	.	.
CCCCNC(=S)N(Cc1c(C)noc1C)c1ccccc1	-6	-5.4*	i	i	i	i
COC(=O)c1ccc(CO/N=C/c2cccc([N+](=O)[O-])c2)cc1	-1	0.63	i	i	-6.7*	i
Cc1ccc(S(=O)(=O)N(CC(=O)N/N=C/c2ccco2)Cc2ccccc2)cc1	-13	1.3	i	i	i	i
CCOC(=O)c1cc2c(=Cc3ccc(N(C)C)cc3)c3ccccc3n2[n+]1C	.	.	.	-11*	.	.
O=C1c2ccc([N+](=O)[O-])cc2C(=O)N1c1ccc(Cl)cn1	-11	-2.2	i	i	i	i
CCOC(=O)c1sc(N(Cc2ccccc2)C(=O)COC(=O)c2ccccc2O)nc1C	-13	-0.35	i	i	-6.7*	i
CC(C)(C)C(=O)/C(=C\c1ccc([N+](=O)[O-])cc1)n1cncn1	-6	-7.3*	i	.	i	i
Cc1ccc(C(=O)NC(=S)N2CCN(c3ccccc3F)CC2)cc1	-9	-0.12	i	i	i	i
O=C(O)Cn1c(-c2ccccn2)nc2ccccc21	-5	0.7	i	i	i	i
CS(=O)(=O)N(Cc1ccccc1)c1ccc(C(=O)Nc2ccc(C(N)=O)cc2)cc1	46*	2.7	i	i	i	i
COc1cc(/C=C2\SC(=S)N(C(Cc3ccccc3)C(=O)O)C2=O)ccc1O (stereo not given)	-20	-4.5*	i	i	i	i
